From ChEMBL document CHEMBL1123457, “Effect of methoxy substitution on the adrenergic activity of three structurally related alpha 2-adrenoreceptor antagonists” (J Med Chem, 1986)

What was measured:
[1] = target: T1, Alpha-2 adrenergic receptor (Mus musculus) (UniProt P30545+Q01338+Q01337); assay: Agonist potency towards alpha-2 adrenergic receptor in the mouse isolated electrically stimulated vas deferens with reference to clonidine (prejunctional); type: functional, tissue-based
Procedure, shortened: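 Mouse vas deferens from adult male MFI mice (>30 g), 0.5 g initial tension, in magnesium-free Krebs at 30 °C, gassed 95% O2/5% CO2. Field stimulation at 0.1 Hz with 3-ms pulses; voltage of 100-140 V set to give about 100 mg twitch, recorded isometrically. Repeated cumulative concentration-response curves to clonidine were run until ID50 values were consistent.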

[2] = target: T2, Adrenergic receptor alpha-1 (Rattus norvegicus) (UniProt P15823+P23944+P43140); assay: Antagonist potency towards alpha-1 adrenergic receptor in the rat isolated anococcygeus with reference to pA2 idazoxan (postjunctional)
[3] = tested on: Adrenergic receptor alpha-1 (Mus musculus); assay: Agonist potency towards alpha-1 adrenergic receptor in the mouse isolated electrically stimulated vas deferens with reference to phenylephrine (postjunctional)
[4] = target: T1, Alpha-2 adrenergic receptor (Mus musculus); assay: Antagonist potency towards alpha-2 adrenergic receptor in the mouse isolated electrically stimulated vas deferens with reference to idazoxan (prejunctional); type: functional, tissue-based
Procedure, shortened: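 Mouse vas deferens (adult male MFI mice, >30 g) under 0.5 g tension in magnesium-free Krebs, 30 °C, 95% O2/5% CO2. Field stimulation at 0.1 Hz, 3-ms pulses, 100-140 V giving about 100 mg twitch, isometric recording. Twitches were inhibited by 110 nM clonidine in the Krebs.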

[5] = tested on: Adrenergic receptor alpha-1 (Rattus norvegicus); assay: Antagonist potency towards alpha-1 adrenergic receptor in the rat isolated anococcygeus with reference to pA2 idazoxan (postjunctional)
[6] = target: T3, Adrenergic receptor alpha-1 (Rattus norvegicus, UniProt P15823+P23944+P43140); assay: Antagonist potency towards alpha-1 adrenergic receptor in the rat electrically stimulated vas deferens with reference to phenylephrine; type: functional, tissue-based
T3 sequence (P15823 whole entry): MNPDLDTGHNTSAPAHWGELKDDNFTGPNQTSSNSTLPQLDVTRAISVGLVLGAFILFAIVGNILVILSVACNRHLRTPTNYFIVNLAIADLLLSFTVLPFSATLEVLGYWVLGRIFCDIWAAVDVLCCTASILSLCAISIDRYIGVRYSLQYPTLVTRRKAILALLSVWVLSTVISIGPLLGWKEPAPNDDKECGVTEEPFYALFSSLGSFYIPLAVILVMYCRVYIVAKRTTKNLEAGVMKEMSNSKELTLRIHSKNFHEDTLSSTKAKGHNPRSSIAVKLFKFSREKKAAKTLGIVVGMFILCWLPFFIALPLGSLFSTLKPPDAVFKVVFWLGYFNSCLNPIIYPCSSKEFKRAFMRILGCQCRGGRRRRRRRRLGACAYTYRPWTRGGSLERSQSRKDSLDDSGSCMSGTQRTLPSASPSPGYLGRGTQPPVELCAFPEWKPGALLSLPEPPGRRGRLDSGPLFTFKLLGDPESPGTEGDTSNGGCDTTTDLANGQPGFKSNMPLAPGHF
T3 sequence (P23944 whole entry): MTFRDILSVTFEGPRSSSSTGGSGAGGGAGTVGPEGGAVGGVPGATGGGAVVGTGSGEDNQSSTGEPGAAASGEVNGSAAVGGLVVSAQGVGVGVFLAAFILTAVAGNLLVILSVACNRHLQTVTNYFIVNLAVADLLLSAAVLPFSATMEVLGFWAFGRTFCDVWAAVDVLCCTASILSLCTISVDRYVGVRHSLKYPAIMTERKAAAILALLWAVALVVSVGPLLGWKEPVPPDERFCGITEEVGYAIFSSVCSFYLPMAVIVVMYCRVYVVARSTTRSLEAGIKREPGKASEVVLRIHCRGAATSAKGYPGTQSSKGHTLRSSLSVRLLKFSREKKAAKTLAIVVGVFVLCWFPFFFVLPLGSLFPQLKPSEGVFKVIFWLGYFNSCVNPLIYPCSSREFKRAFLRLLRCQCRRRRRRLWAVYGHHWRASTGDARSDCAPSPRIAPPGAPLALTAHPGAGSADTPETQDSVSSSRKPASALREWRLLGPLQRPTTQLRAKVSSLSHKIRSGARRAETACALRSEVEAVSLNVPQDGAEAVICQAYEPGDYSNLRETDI
T3 sequence (P43140 whole entry): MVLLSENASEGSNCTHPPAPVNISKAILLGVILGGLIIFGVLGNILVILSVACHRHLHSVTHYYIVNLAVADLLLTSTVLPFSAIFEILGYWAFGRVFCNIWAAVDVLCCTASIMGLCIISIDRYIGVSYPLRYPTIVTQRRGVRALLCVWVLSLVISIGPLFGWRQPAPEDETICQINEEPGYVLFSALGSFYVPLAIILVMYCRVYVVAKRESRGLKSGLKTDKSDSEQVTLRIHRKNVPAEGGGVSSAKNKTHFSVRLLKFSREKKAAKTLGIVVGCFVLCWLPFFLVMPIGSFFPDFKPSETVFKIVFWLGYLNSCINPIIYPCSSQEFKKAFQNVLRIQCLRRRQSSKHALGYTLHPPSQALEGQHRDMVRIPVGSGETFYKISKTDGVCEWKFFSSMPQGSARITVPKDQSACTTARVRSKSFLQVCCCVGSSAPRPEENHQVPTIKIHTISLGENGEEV

[7] = tested on: Adrenergic receptor alpha-1 (Rattus norvegicus); assay: Agonist potency towards alpha-1 adrenergic receptor in the rat isolated anococcygeus with reference to phenylephrine (postjunctional)
[8] = target: T4, Adrenergic receptor alpha-2 (Rattus norvegicus, UniProt P22086+P19328+P22909); assay: Antagonist potency towards alpha-2 adrenergic receptor in the rat electrically stimulated vas deferens with reference to P-aminoclonidine; type: functional, tissue-based
T4 sequence (P22086 whole entry): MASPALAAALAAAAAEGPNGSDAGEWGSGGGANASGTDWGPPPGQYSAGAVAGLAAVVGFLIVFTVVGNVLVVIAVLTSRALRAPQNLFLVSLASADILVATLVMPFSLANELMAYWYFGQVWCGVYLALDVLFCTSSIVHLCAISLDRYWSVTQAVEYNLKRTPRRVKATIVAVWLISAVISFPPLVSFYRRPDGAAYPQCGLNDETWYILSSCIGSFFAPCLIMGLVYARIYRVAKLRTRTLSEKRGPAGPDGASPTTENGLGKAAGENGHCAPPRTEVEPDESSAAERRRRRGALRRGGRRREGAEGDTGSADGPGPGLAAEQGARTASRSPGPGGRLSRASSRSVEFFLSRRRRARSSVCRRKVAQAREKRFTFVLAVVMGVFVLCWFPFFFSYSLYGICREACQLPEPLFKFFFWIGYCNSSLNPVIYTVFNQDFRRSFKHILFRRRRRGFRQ
T4 sequence (P19328 whole entry): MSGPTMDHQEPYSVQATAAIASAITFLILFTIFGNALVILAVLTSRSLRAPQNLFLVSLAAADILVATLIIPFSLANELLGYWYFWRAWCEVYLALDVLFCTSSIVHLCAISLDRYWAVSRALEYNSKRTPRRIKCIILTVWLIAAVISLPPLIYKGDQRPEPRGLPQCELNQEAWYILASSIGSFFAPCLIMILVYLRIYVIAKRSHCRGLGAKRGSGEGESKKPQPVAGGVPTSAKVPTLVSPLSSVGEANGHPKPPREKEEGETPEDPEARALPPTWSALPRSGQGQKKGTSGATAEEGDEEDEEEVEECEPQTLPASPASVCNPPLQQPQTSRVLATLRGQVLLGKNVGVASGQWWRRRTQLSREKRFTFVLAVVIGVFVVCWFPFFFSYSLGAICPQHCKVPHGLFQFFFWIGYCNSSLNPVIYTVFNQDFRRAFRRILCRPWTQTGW
T4 sequence (P22909 whole entry): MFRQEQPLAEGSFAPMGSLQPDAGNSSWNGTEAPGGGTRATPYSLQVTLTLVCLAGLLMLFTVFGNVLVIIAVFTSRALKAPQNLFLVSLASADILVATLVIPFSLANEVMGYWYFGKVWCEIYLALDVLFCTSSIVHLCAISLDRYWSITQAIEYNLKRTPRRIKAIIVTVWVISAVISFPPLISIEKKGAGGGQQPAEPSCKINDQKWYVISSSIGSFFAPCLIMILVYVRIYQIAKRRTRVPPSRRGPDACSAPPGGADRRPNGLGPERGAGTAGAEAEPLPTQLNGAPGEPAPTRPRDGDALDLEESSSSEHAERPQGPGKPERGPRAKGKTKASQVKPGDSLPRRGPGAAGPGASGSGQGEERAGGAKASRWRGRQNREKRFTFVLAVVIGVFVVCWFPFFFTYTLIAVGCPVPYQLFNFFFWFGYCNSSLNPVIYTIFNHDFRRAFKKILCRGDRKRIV

[9] = target: T2, Adrenergic receptor alpha-1 (Rattus norvegicus); assay: Agonist potency towards alpha-1 adrenergic receptor in the rat isolated electrically stimulated vas deferens with reference to phenylephrine (postjunctional); type: functional, tissue-based
Procedure, shortened: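 Vas deferens in Krebs solution (NaCl 118 mM, KCl 4.7 mM, CaCl2 2.5 mM, KH2PO4 1.2 mM, MgSO4 0.6 mM, NaHCO3 25 mM, dextrose 11.1 mM), gassed with 95% O2/5% CO2, at 30 °C. Intramural nerves stimulated with 3-ms rectangular pulses, 40 V, 0.1 Hz. Contractions recorded isometrically.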

[10] = target: T2, Adrenergic receptor alpha-1 (Rattus norvegicus); assay: Antagonist potency towards alpha-1 adrenergic receptor in the rat isolated electrically stimulated vas deferens with reference to pA2 idazoxan (postjunctional); type: functional, tissue-based
Rattus norvegicus = species: Rattus norvegicus; assay: Agonist potency of phenylephrine in rat isolated anococcygeus muscle; type: functional, Muscle tissue

CCN(CC)CC1COc2ccccc2O1 (configuration not stated) was tested, and the Potency [1] was 0, the Potency [2] was 0.52 and the Potency [3] was 0. For the same compound, the Potency [4] was 0.033.

COC1(CN2CCCCC2)COc2ccccc2O1 (configuration not stated) gave a Potency [1] of 0, a Potency [5] of under 0.012 and a pA2 [6] of under 4.48. It also gave a Potency [4] of 0.00065, a Potency [7] of 0 and a pA2 [8] of 5.19.

With COC(Oc1ccc(Cl)c(Cl)c1)C1=NCCN1 (configuration not stated) the Potency [1] was 0, the Potency [2] was 0.063 and the Potency [3] was 0. It also gave a Potency [4] of 0.0021.

c1ccc2c(c1)OCC(CN1CCCCC1)O2 (configuration not stated) [PIPEROXAN] showed a Potency [1] of 0, a Potency [9] of 0 and a Potency [4] of 0.29. For the same compound, the Potency [10] was 4.8 and the pA2 [8] was 7.54.

For CNC[C@H](O)c1cccc(O)c1 [PHENYLEPHRINE], the pD2 (Rattus norvegicus) was 6.54.

COC1(C2=NCCN2)COc2ccccc2O1 (configuration not stated) was tested, and the Potency [1] was 0, the Potency [9] was 0 and the pA2 [6] was 7.43. The Potency [4] was 11.3, the Potency [10] was 8.3 and the pA2 [8] was 9.92.

Compound Clc1ccc(OCC2=NCCN2)cc1Cl has a Potency [1] of under 0.0008, a Potency [9] of 0.16 and a Potency [4] of 0.018.

With CCN(CC)CC1(OC)COc2ccccc2O1 (configuration not stated) the Potency [1] was 0, the Potency [2] was under 0.012 and the Potency [3] was 0. The Potency [4] was 0.0037.

c1ccc2c(c1)OCC(C1=NCCN1)O2 (configuration not stated) gave a Potency [1] of 0, a Potency [9] of 0 and a Potency [4] of 1. The Potency [10] was 1.
